Data as given in ChEMBL document CHEMBL3808334, “Synthesis and in vitro evaluation of novel triazine analogues as anticancer agents and their interaction studies with bovine serum albumin” (Eur J Med Chem, 2016).

Key:
Format in all cases: functional
[1] = Growth inhibition of human HCT116 cells incubated for 48 hrs by sulforhodamine B assay; conditions: HCT-116, 48 h
Method in brief: (§1)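 Cells seeded at 5,000–40,000/well according to doubling time and preincubated 24 h at 37 °C, 5% CO2. Time-zero plates were TCA-fixed. DMSO concentrate was diluted in medium with 50 µg/ml gentamicin to give five concentrations (10-fold or ½ log steps), then exposed 48 h. Cells were TCA-fixed, stained with 0.4% SRB and read at 515 nm. Percent growth was taken against time-zero and control; GI50, TGI and LC50 derived.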

[2] = test system: EKVX; assay: Growth inhibition of human EKVX cells assessed as cell growth at 10^-7 M incubated for 48 hrs by sulforhodamine B assay; conditions: read-out: Activity; method in brief: as §1
[3] = Growth inhibition of human MOLT4 cells assessed as cell growth at 10^-5 M incubated for 48 hrs by sulforhodamine B assay; conditions: MOLT-4, 48 h, read-out: Activity
[4] = Growth inhibition of human SW620 cells assessed as cell growth at 10^-7 M incubated for 48 hrs by sulforhodamine B assay; conditions: SW-620, 48 h, read-out: Activity
[5] = test system: MDA-MB-231; assay: Growth inhibition of human MDA-MB-231 cells assessed as cell growth at 10 uM incubated for 48 hrs by sulforhodamine B assay; conditions: MDA-MB-231, 48 h, read-out: Activity
[6] = test system: KM12; assay: Growth inhibition of human KM12 cells incubated for 48 hrs by sulforhodamine B assay; conditions: KM12, 48 h
Method in brief: (§2)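 Cells were plated at 5,000–40,000 per well according to doubling time and preincubated 24 h at 37 °C in 5% CO2; time-zero plates were then TCA-fixed. Five concentrations (10-fold or ½-log dilutions, DMSO stock) were incubated 48 h. Cells were TCA-fixed, stained with 0.4% SRB and read at 515 nm. GI50 was taken where [(Ti−Tz)/(C−Tz)]×100 = 50.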

[7] = test system: MDA-MB-435; assay: Growth inhibition of human MDA-MB-435 cells assessed as cell growth at 10 uM incubated for 48 hrs by sulforhodamine B assay; conditions: MDA-MB-435, 48 h, read-out: Activity
[8] = Growth inhibition of human melanoma cells incubated for 48 hrs by sulforhodamine B assay; conditions: Melanoma cell; for CC50: read-out: LC50 (the source's name)
[9] = test system: NCI-H522; assay: Growth inhibition of human NCI-H522 cells assessed as cell growth at 10^-6 M incubated for 48 hrs by sulforhodamine B assay; conditions: NCI-H522, 48 h, read-out: Activity
[10] = Growth inhibition of human SNB19 cells assessed as cell growth at 10 uM incubated for 48 hrs by sulforhodamine B assay; conditions: SNB-19, 48 h, read-out: Activity
[11] = test system: MDA-MB-468; assay: Growth inhibition of human MDA-MB-468 cells assessed as cell growth at 10^-4 M incubated for 48 hrs by sulforhodamine B assay; conditions: MDA-MB-468, 48 h, read-out: Activity
[12] = Growth inhibition of human HOP62 cells incubated for 48 hrs by sulforhodamine B assay; conditions: HOP-62, 48 h; method in brief: as §1
[13] = test system: CCRF-CEM; assay: Growth inhibition of human CCRF-CEM cells assessed as cell growth at 10^-4 M incubated for 48 hrs by sulforhodamine B assay; conditions: read-out: Activity
Method in brief: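 Leukemia line in the five-dose format: five concentrations from 10-fold or ½-log serial dilutions. Plated at 5,000–40,000 cells per well, preincubated 24 h, then compound added for 48 h at 37 °C, 5% CO₂. Sulforhodamine B absorbance read at 515 nm. Growth is computed against time-zero (Tz) and control (C) readings; GI₅₀ is where [(Ti−Tz)/(C−Tz)]×100 = 50.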

[14] = test system: SK-MEL-28; assay: Growth inhibition of human SK-MEL-28 cells incubated for 48 hrs by sulforhodamine B assay; conditions: SK-MEL-28, 48 h; method in brief: as §2
[15] = test system: NCI-H460; assay: Growth inhibition of human NCI-H460 cells assessed as cell growth at 10^-8 M incubated for 48 hrs by sulforhodamine B assay; conditions: NCI-H460, 48 h, read-out: Activity
[16] = Growth inhibition of human LOXIMVI cells assessed as cell growth at 10^-5 M incubated for 48 hrs by sulforhodamine B assay; conditions: LOX IMVI, read-out: Activity
[17] = test system: NCI/ADR-RES; assay: Growth inhibition of human NCI/ADR-RES cells assessed as cell growth at 10^-8 M incubated for 48 hrs by sulforhodamine B assay; conditions: read-out: Activity
[18] = test system: K562; assay: Growth inhibition of human K562 cells assessed as cell growth at 10^-7 M incubated for 48 hrs by sulforhodamine B assay; conditions: K562, 48 h, read-out: Activity
[19] = test system: ACHN; assay: Growth inhibition of human ACHN cells assessed as cell growth at 10^-4 M incubated for 48 hrs by sulforhodamine B assay; conditions: read-out: Activity
Method in brief: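 Five-dose assay: five concentrations from 10-fold or ½-log serial dilutions. Cells are plated at 5,000–40,000 per well according to doubling time, grown 24 h, then exposed 48 h at 37 °C, 5% CO₂. Fixed with cold 50% TCA (final addition) for 60 min at 4 °C and stained with 0.4% SRB in 1% acetic acid. Bound dye is solubilized in 10 mM Tris base and read at 515 nm. GI₅₀ is where [(Ti−Tz)/(C−Tz)]×100 = 50, with a time-zero plate as Tz.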

[20] = Growth inhibition of human TK10 cells assessed as cell growth at 10^-4 M incubated for 48 hrs by sulforhodamine B assay; conditions: TK-10, 48 h, read-out: Activity
[21] = Growth inhibition of human SF539 cells incubated for 48 hrs by sulforhodamine B assay; conditions: SF-539, 48 h; method in brief: as §2
[22] = test system: NCI-H522; assay: Growth inhibition of human NCI-H522 cells incubated for 48 hrs by sulforhodamine B assay; conditions: NCI-H522, 48 h; method in brief: as §2
[23] = test system: NCI-H23; assay: Growth inhibition of human NCI-H23 cells assessed as cell growth at 10^-5 M incubated for 48 hrs by sulforhodamine B assay; conditions: NCI-H23, 48 h, read-out: Activity
[24] = read-out: LC50 (the source's name)
[25] = read-out: pLC50 (the source's name) (converted)

In the case of Fc1ccc(-c2nc(Nc3ccc(-c4nc5ccccc5[nH]4)cc3)nc(N3CCOCC3)n2)cc1, the GI50 ([1]; read-out: GI50) was 1.9 µM, the CC50 [1, 24] was 6.56 µM and the TGI ([1]; read-out: TGI) was 3.53 µM. It also gave a GI50 ([1]; read-out: pGI50 (converted)) of 1.91 µM, a CC50 [1, 25] of 6.61 µM and a TGI ([1]; read-out: pTGI (converted)) of 3.55 µM. It also gave a growth at 0.1 µM [2] of 91%, a growth at 10 µM [3] of -23% and a growth at 0.1 µM [4] of 100%. For the same compound, the growth at 10 µM [5] was 5.74%, the GI50 ([6]; read-out: GI50) was 2.06 µM and the CC50 [6, 24] was greater than 100 µM. For the same compound, the TGI ([6]; read-out: TGI) was 5.69 µM, the GI50 ([6]; read-out: pGI50 (converted)) was 2.04 µM and the CC50 [6, 25] was greater than 100 µM. It also gave a TGI ([6]; read-out: pTGI (converted)) of 5.62 µM, a growth at 10 µM [7] of -38% and a GI50 [8] of 1.91 µM. It also gave a TGI [8] of 4.04 µM, a CC50 [8] of 7.43 µM and a growth at 1 µM [9] of 97%. For the same compound, the growth at 10 µM [10] was 17.5%, the growth at 100 µM [11] was -19% and the GI50 ([12]; read-out: GI50) was 2.11 µM. The LC50 ([12]; read-out: LC50) was greater than 100 µM, the TGI ([12]; read-out: TGI) was 5.3 µM and the GI50 ([12]; read-out: pGI50 (converted)) was 2.09 µM. For the same compound, the LC50 ([12]; read-out: pLC50 (converted)) was greater than 100 µM, the TGI ([12]; read-out: pTGI (converted)) was 5.25 µM and the growth at 100 µM [13] was 13%. The GI50 ([14]; read-out: GI50) was 1.8 µM, the CC50 [14, 24] was greater than 100 µM and the TGI ([14]; read-out: TGI) was 4.28 µM. It also gave a GI50 ([14]; read-out: pGI50 (converted)) of 1.78 µM, a CC50 [14, 25] greater than 100 µM and a TGI ([14]; read-out: pTGI (converted)) of 4.27 µM. For the same compound, the growth at 0.01 µM [15] was 104%, the growth at 10 µM [16] was -73% and the growth at 0.01 µM [17] was 98%. The growth at 0.1 µM [18] was 101%, the growth at 100 µM [19] was 3% and the growth at 100 µM [20] was -27%. For the same compound, the GI50 ([21]; read-out: GI50) was 1.63 µM, the CC50 [21, 24] was 8.47 µM and the TGI ([21]; read-out: TGI) was 3.72 µM. For the same compound, the GI50 ([21]; read-out: pGI50 (converted)) was 1.62 µM, the CC50 [21, 25] was 8.51 µM and the TGI ([21]; read-out: pTGI (converted)) was 3.72 µM. The GI50 ([22]; read-out: GI50) was 2.36 µM, the CC50 [22, 24] was greater than 100 µM and the TGI ([22]; read-out: TGI) was 5.85 µM. The GI50 ([22]; read-out: pGI50 (converted)) was 2.34 µM, the CC50 [22, 25] was greater than 100 µM and the TGI ([22]; read-out: pTGI (converted)) was 5.89 µM.

For c1ccc2[nH]c(-c3ccc(Nc4nc(N5CCCCC5)nc(N5CCOCC5)n4)cc3)nc2c1, the GI50 ([1]; read-out: GI50) was 1.91 µM, the CC50 [1, 24] was 7.88 µM and the TGI ([1]; read-out: TGI) was 3.87 µM. For the same compound, the GI50 ([1]; read-out: pGI50 (converted)) was 1.91 µM, the CC50 [1, 25] was 7.94 µM and the TGI ([1]; read-out: pTGI (converted)) was 3.89 µM. It also gave a growth at 0.1 µM [2] of 93%, a growth at 10 µM [3] of -11% and a growth at 0.1 µM [4] of 92%. It also gave a growth at 10 µM [5] of 23.1%, a GI50 ([6]; read-out: GI50) of 2.85 µM and a CC50 [6, 24] greater than 100 µM. For the same compound, the TGI ([6]; read-out: TGI) was 9.54 µM, the GI50 ([6]; read-out: pGI50 (converted)) was 2.82 µM and the CC50 [6, 25] was greater than 100 µM. It also gave a TGI ([6]; read-out: pTGI (converted)) of 9.55 µM, a growth at 10 µM [7] of -27.3% and a GI50 [8] of 1.95 µM. The TGI [8] was 4.18 µM, the CC50 [8] was 11.8 µM and the growth at 1 µM [9] was 94%. It also gave a growth at 10 µM [10] of 10.4%, a growth at 100 µM [11] of -31% and a GI50 ([12]; read-out: GI50) of 1.92 µM. The LC50 ([12]; read-out: LC50) was 9.73 µM, the TGI ([12]; read-out: TGI) was 4.32 µM and the GI50 ([12]; read-out: pGI50 (converted)) was 1.91 µM. It also gave an LC50 ([12]; read-out: pLC50 (converted)) of 9.77 µM, a TGI ([12]; read-out: pTGI (converted)) of 4.37 µM and a growth at 100 µM [13] of 5%. The GI50 ([14]; read-out: GI50) was 1.8 µM, the CC50 [14, 24] was 8.97 µM and the TGI ([14]; read-out: TGI) was 4.02 µM. It also gave a GI50 ([14]; read-out: pGI50 (converted)) of 1.82 µM, a CC50 [14, 25] of 8.91 µM and a TGI ([14]; read-out: pTGI (converted)) of 3.98 µM. The growth at 0.01 µM [15] was 101%, the growth at 10 µM [16] was -72% and the growth at 10 µM [23] was 6%. It also gave a growth at 0.01 µM [17] of 99%, a growth at 0.1 µM [18] of 107% and a growth at 100 µM [19] of 1%. For the same compound, the growth at 100 µM [20] was -32%, the GI50 ([21]; read-out: GI50) was 2.14 µM and the CC50 [21, 24] was 28.5 µM. It also gave a TGI ([21]; read-out: TGI) of 5.75 µM, a GI50 ([21]; read-out: pGI50 (converted)) of 2.14 µM and a CC50 [21, 25] of 28.2 µM. The TGI ([21]; read-out: pTGI (converted)) was 5.75 µM, the GI50 ([22]; read-out: GI50) was 2.36 µM and the CC50 [22, 24] was greater than 100 µM. For the same compound, the TGI ([22]; read-out: TGI) was 6.22 µM, the GI50 ([22]; read-out: pGI50 (converted)) was 2.34 µM and the CC50 [22, 25] was greater than 100 µM. It also gave a TGI ([22]; read-out: pTGI (converted)) of 6.17 µM.
